Experimental data as given in ChEMBL document CHEMBL4145583, “Neuroprotective Compound from an Endophytic Fungus, Colletotrichum sp. JS-0367” (J Nat Prod, 2018).
Active and inactive are the calls of the source. No cut-off for these calls is given here.

Tests used:
HT-22 [1] = assay: Inhibition of glutamate-induced intracellular calcium level in mouse HT22 cells at 100 uM after 8 hrs by Flu-4 AM probe based fluorescence microscopic analysis relative to control; format: functional
In short: (§1)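 HT22 mouse hippocampal cells (DMEM, 10% FBS, penicillin/streptomycin, 37 °C, 5% CO2) were seeded at 5 × 10^4 cells/well and co-treated with 5 mM glutamate and the test agent for 8 h. They were then loaded with 2 μM Fluo-4 AM and rinsed with phenol-red-free medium. Fluorescence images were quantified as fold change versus untreated control cells (mean ± SEM).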

HT-22 [2] = assay: Inhibition of glutamate-induced intracellular ROS generation in mouse HT22 cells at 50 to 100 uM after 8 hrs by DCF-DA probe based fluorescence microscopic analysis; format: functional, cell-based
In short: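 HT22 cells were seeded at 1 × 10^4 per well in DMEM/10% FBS at 37 °C, 5% CO2. They were exposed to 5 mM glutamate with or without compound for 8 h, loaded with 10 μM DCF-DA for 30 min and washed three times with PBS. DCF fluorescence was read at ex 495/em 517 nm on a plate reader and expressed against control; images were taken by fluorescence microscopy. Mean ± SEM.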

[3] = target: Mitogen-activated protein kinase 1 and 3 (ERK2 and ERK1) (Mus musculus) (UniProt P63085+Q63844); assay: Inhibition of glutamate-induced ERK1/2 phosphorylation in mouse HT22 cells at 50 to 100 uM after 8 hrs by Western blot analysis; format: cell-based
In short: (§2)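 Mouse hippocampal HT22 cells were grown in DMEM with 10% FBS and penicillin/streptomycin at 37 °C in 5% CO2. Cells were exposed to 5 mM glutamate plus 50 or 100 μM compound for 8 h, then lysed in RIPA buffer with protease inhibitors. Lysates were run on SDS-PAGE and transferred to PVDF. Membranes were blocked in 5% milk and probed for 1 h with p-/total ERK1/2, JNK, p38 and GAPDH antibodies. Chemiluminescent bands were quantified as fold of control; mean ± SEM.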

HT-22 [4] = assay: Neuroprotective activity against glutamate-induced neuronal cell death in mouse HT22 cells assessed as increase in cell viability at 50 to 100 uM after 24 hrs by microscopy; format: functional, cell-based
[5] = Antioxidant activity assessed as DPPH radical scavenging activity at 100 uM; format: functional
[6] = Antioxidant activity assessed as DPPH radical scavenging activity; format: functional
HT-22 [7] = assay: Inhibition of glutamate-induced intracellular calcium level in mouse HT22 cells at 50 uM after 8 hrs by Flu-4 AM probe based fluorescence microscopic analysis relative to control; format: functional; in short: as §1
[8] = target: MAP kinase p38 (Mus musculus) (UniProt P47811+O08911+Q9WUI1+Q9Z1B7); assay: Inhibition of glutamate-induced p38 phosphorylation in mouse HT22 cells at 50 to 100 uM after 8 hrs by Western blot analysis; format: cell-based; in short: as §2
HT-22 [9] = assay: Neuroprotective activity against glutamate-induced neuronal cell death in mouse HT22 cells assessed as increase in cell viability after 24 hrs by Ez-CyTox reagent based assay; format: functional
In short: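 HT22 cells (DMEM/10% FBS, 37 °C, 5% CO2) were plated at 1 × 10^4 per well and left to adhere for 24 h. Glutamate (5 mM final) was added together with compounds for 24 h. EZ-Cytox reagent was applied for 30 min and absorbance read at 450 nm. Viability is given as % of untreated live control; mean ± SEM.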

Mus musculus = organism: Mus musculus; assay: Inhibition of glutamate-induced JNK phosphorylation in mouse HT22 cells at 50 to 100 uM after 8 hrs by Western blot analysis; format: cell-based; in short: as §2
HT-22 [10] = assay: Neuroprotective activity against glutamate-induced apoptotic cell death in mouse HT22 cells at 50 to 100 uM after 10 hrs by Alexa fluor-488 annexin V/PI staining based cytometric analysis; format: functional
In short: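 HT22 cells were seeded at 2 × 10^5 per well and treated with 5 mM glutamate and 50 or 100 μM compound for 10 h. Cells were harvested, washed in PBS, and equal numbers were labelled with Alexa Fluor 488 annexin V in binding buffer for 20 min, then with propidium iodide. Cells were counted by image-based cytometry as % annexin V-positive; mean ± SEM.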

Mitogen-activated protein kinase 1 and 3 (ERK2 and ERK1) (Mus musculus), sequence (P63085 whole entry, looked up): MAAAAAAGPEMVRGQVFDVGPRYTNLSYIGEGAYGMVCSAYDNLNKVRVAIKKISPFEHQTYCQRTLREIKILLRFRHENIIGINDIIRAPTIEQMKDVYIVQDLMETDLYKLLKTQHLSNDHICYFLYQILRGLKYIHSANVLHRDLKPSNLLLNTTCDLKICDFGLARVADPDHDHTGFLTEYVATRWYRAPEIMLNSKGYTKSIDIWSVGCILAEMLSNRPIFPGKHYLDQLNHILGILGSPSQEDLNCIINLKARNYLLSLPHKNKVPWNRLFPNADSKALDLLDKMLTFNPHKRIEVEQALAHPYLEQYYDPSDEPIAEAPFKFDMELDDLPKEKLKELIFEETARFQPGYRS
Mitogen-activated protein kinase 1 and 3 (ERK2 and ERK1) (Mus musculus), sequence (Q63844 whole entry, looked up): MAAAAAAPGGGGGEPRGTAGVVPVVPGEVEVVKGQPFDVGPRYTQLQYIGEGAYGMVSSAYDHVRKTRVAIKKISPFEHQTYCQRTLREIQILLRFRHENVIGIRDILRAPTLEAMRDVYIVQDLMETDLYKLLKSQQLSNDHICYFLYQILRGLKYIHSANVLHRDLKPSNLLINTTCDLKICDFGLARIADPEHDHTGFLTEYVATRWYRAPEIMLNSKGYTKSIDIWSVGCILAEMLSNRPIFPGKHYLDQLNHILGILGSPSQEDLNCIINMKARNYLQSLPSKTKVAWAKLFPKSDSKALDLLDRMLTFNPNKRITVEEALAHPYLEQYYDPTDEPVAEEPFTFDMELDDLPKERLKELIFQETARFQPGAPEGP

COc1cc(C)cc2c1C(=O)c1c(cc(O)c(O)c1O)C2=O
fold change (FC) (HT-22 [1]): 0.98
inhibition (HT-22 [2]): Active
inhibition [3]: Active
Activity (HT-22 [4]): Active
Activity [5]: 70%
Activity [6]: Dose-dependent effect
IC50 [6]: 42.2 µM
fold change (FC) (HT-22 [7]): 1.4
inhibition [8]: Active
Activity (HT-22 [9]): Dose-dependent effect
inhibition (Mus musculus): Active
Activity (HT-22 [10]): Active
